The subject of experiment [1] is Mus musculus. Kind of experiment: Anticonvulsant activity in NMRI mouse assessed as pentylenetetrazole-induced clonic seizure threshold at 20 mg/kg, ip administered 60 mins before pentylenetetrazole challenge. The format is functional. The conditions noted are these: route intraperitoneal. Summed up:
(§1)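 Male NMRI mice (24-30 g), at least eight per group, each used once. Compounds dispersed in 0.5% CMC and given i.p. in 10 ml/kg, 60 min before PTZ. PTZ (0.5% in saline) infused i.v. into the tail vein at 0.5 ml/min in unrestrained animals until forelimb clonus then full body clonus. Threshold = minimal PTZ dose (mg/kg) for clonic seizure, expressed as % and compared with CMC group; mean ± SEM.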

For experiment [2], the system named is Mus musculus. In words: Anticonvulsant activity in NMRI mouse assessed as pentylenetetrazole-induced clonic seizure threshold at 10 mg/kg, ip administered 60 mins before pentylenetetrazole challenge. The class given is functional. The conditions noted are these: route intraperitoneal. Summed up:
as §1

For experiment [3], the system named is Mus musculus. Kind of experiment: Anticonvulsant activity in NMRI mouse assessed as pentylenetetrazole-induced clonic seizure threshold at 5 mg/kg, ip administered 60 mins before pentylenetetrazole challenge. The class given is functional. The conditions noted are these: route intraperitoneal. Summed up: as §1
Experiment [4] in a line: Displacement of [3H]flumazenil from GABAA/BZD receptor in Sprague-Dawley rat cortical membrane after 35 mins by competition binding assay. Summed up:
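Cortex from male Sprague-Dawley rats (300-350 g), homogenized in Tris-HCl, washed, and preincubated 30 min at 37°C; membranes stored at -20°C and used within 1-15 days. 100 µg membrane protein incubated with 8.6×10^-5 nmole [3H]-flumazenil plus increasing test ligand in 50 mM Tris-HCl pH 7.4 (0.5 mL), 30°C, 35 min. Stopped by centrifugation. Excess diazepam defined nonspecific binding. Triplicates; IC50 = 50% inhibition of specific binding.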

With `CCOc1nnc(Cc2ccc(Cl)cc2Oc2ccccc2F)[nH]1`, the Activity in the experiment on Mus musculus [1] is 138.25%; in the experiment with Mus musculus [2], 115.67%; in the experiment on Mus musculus [3], 110.82%. The compound also gave an IC50 in experiment [4] of 2.07 nM. In experiment [4], this compound showed a Kd of 1.26 nM.

Turning to `Fc1ccccc1Oc1cc(Cl)ccc1Cc1n[nH]c(=S)[nH]1`, in experiment [4], the IC50 was 1.36 nM and the affinity, expressed as Kd, was 0.836 nM.

Turning to `CCCSc1nnc(Cc2ccc(Cl)cc2Oc2ccccc2Cl)[nH]1`, the Activity in the experiment on Mus musculus [1] was determined as 134.09%; in the experiment on Mus musculus [2], 125.29%; in the experiment with Mus musculus [3], 117.68%. The compound also returned a 50% inhibitory concentration (IC50) in experiment [4] of 1.35 nM. The same compound yielded a Kd in experiment [4] of 0.82 nM.

Regarding `CCSc1nnc(Cc2ccc(Cl)cc2Oc2ccccc2Cl)[nH]1`, the Activity stood at 173.98% in the experiment with Mus musculus [1], 139.99% in the experiment on Mus musculus [2] and 133.58% with Mus musculus [3]. Further, the IC50 in experiment [4] worked out at 1.63 nM. In experiment [4], the Kd was determined as 1 nM.

Consider `CCSc1nnc(Cc2ccc(Cl)cc2Oc2ccccc2F)[nH]1`, for which the Activity with Mus musculus [1] is listed as 141.4%; in the experiment with Mus musculus [2], 144.44%; in the experiment on Mus musculus [3] it was 125.52%. The same compound had an IC50 in experiment [4] of 1.32 nM. The compound further came in with a Kd in experiment [4] of 0.8 nM.

`CSc1nnc(Cc2ccc(Cl)cc2Oc2ccccc2Cl)[nH]1`: the Activity in the experiment on Mus musculus [1] is listed as 169.89%; in the experiment on Mus musculus [2] it was 131.61%; with Mus musculus [3], 125.02%. In experiment [4], the IC50 was found to be 2.52 nM. This compound also registered a Kd in experiment [4] of 1.54 nM.

On to `Nc1nnc(Cc2ccccc2Oc2ccccc2)o1`, for which the values for the Activity with Mus musculus [1], in the experiment with Mus musculus [2] and in the experiment on Mus musculus [3] were 174.36%, 142.52% and 131.63%, respectively. In addition, in experiment [4], the IC50 was 1.9 nM. The compound also yielded a Kd in experiment [4] of 1.17 nM.

With `CSc1nnc(Cc2ccccc2Oc2ccccc2)[nH]1`, the Activity with Mus musculus [1] came to 147.06%; with Mus musculus [2] it was 132.83%; with Mus musculus [3] it was 120.26%. Further, in experiment [4], the IC50 was 1.38 nM. Also, the Kd in experiment [4] was 0.84 nM.

Consider `c1ccc(CSc2nnc(Cc3ccccc3Oc3ccccc3)[nH]2)cc1`, for which the Activity in the experiment with Mus musculus [1] is 143.4%; in the experiment on Mus musculus [2] it was 139.21%; with Mus musculus [3] it was 129.27%. In experiment [4], this compound yielded an IC50 of 2.07 nM. Also, in experiment [4], binding was put at a Kd of 1.27 nM.

Regarding `CSc1nnc(Cc2ccc(Cl)cc2Oc2ccccc2F)[nH]1`, the figures for the Activity with Mus musculus [1], in the experiment with Mus musculus [2] and in the experiment on Mus musculus [3] were 135.53%, 121.41% and 110.43%, respectively. This compound showed an IC50 in experiment [4] of 3.78 nM. Also, the Kd in experiment [4] stood at 2.32 nM.

Take `S=c1[nH]nc(Cc2ccccc2Oc2ccccc2)[nH]1`: the values for the Activity in the experiment with Mus musculus [1], in the experiment with Mus musculus [2] and in the experiment on Mus musculus [3] were 160.47%, 141.88% and 126.2%, respectively. The IC50 in experiment [4] came out at 3.1 nM. The compound also gave a Kd in experiment [4] of 1.9 nM.

As for `Fc1ccccc1Oc1cc(Cl)ccc1Cc1nnc(SCc2ccccc2)[nH]1`, the Activity with Mus musculus [1] came to 178.53%; in the experiment on Mus musculus [2], 168.6%; in the experiment on Mus musculus [3], 165.66%. For the same compound, the IC50 in experiment [4] stood at 0.892 nM. The compound further returned a Kd in experiment [4] of 0.544 nM.

`Nc1nnc(Cc2ccc(Cl)cc2Oc2ccccc2F)o1`: the Activity in the experiment on Mus musculus [1] is recorded as 154.23%; in the experiment on Mus musculus [2], 128.95%; in the experiment on Mus musculus [3], 111.61%. Further, in experiment [4], the IC50 turned out to be 1.89 nM. This compound also had a Kd in experiment [4] of 1.16 nM.

In experiment [4], `CN1C(=O)CN=C(c2ccccc2)c2cc(Cl)ccc21` [DIAZEPAM] returned an IC50 of 2.86 nM and a Kd of 1.75 nM.

Turning to `S=c1[nH]nc(Cc2ccc(Cl)cc2Oc2ccccc2Cl)[nH]1`, the Activity is 158.77% in the experiment on Mus musculus [1], 138.87% in the experiment on Mus musculus [2] and 124.08% with Mus musculus [3]. The compound further came in with an IC50 in experiment [4] of 1.78 nM. For the same compound, the Kd in experiment [4] came to 1.09 nM.

In the case of `CCCSc1nnc(Cc2ccccc2Oc2ccccc2)[nH]1`, the Activity in the experiment with Mus musculus [1] is listed as 157.5%; with Mus musculus [2], 139.38%; in the experiment with Mus musculus [3], 127.77%. The IC50 in experiment [4] was 1.24 nM. For the same compound, in experiment [4], binding was characterised by a dissociation constant (Kd) of 0.75 nM.

Turning to `Nc1nnc(Cc2ccc(Cl)cc2Oc2ccccc2Cl)o1`, the Activity turned out to be 170.25% with Mus musculus [1], 132.44% with Mus musculus [2] and 125.22% in the experiment with Mus musculus [3]. In experiment [4], this compound came in with an IC50 of 1.75 nM. In experiment [4], this compound gave a Kd of 1.1 nM.

Regarding `CCOc1nnc(Cc2ccc(Cl)cc2Oc2ccccc2Cl)[nH]1`, the values for the Activity in the experiment on Mus musculus [1], in the experiment with Mus musculus [2] and with Mus musculus [3] were 134.63%, 122.29% and 120.06%, respectively. In experiment [4], this compound registered an IC50 of 2.13 nM. The compound further yielded a Kd in experiment [4] of 1.3 nM.

Regarding `CCSc1nnc(Cc2ccccc2Oc2ccccc2)[nH]1`, the Activity in the experiment on Mus musculus [1] was found to be 168.55%; in the experiment on Mus musculus [2], 141.9%; with Mus musculus [3] it was 132.47%.

Turning to `CCCSc1nnc(Cc2ccc(Cl)cc2Oc2ccccc2F)[nH]1`, the Activity with Mus musculus [1] was 133.41%; with Mus musculus [2], 127.32%; with Mus musculus [3], 119.45%. The same compound came in with an IC50 in experiment [4] of 1.97 nM. Also, the Kd in experiment [4] was 1.21 nM.

On to `CCOc1nnc(Cc2ccccc2Oc2ccccc2)[nH]1`, for which the Activity with Mus musculus [1] is 143.52%; with Mus musculus [2], 125.79%; in the experiment with Mus musculus [3], 122.56%. Further, the IC50 in experiment [4] was found to be 3.49 nM. The same compound gave a Kd in experiment [4] of 2.14 nM.

On to `Clc1ccc(Cc2nnc(SCc3ccccc3)[nH]2)c(Oc2ccccc2Cl)c1`, for which the Activity in the experiment on Mus musculus [1] is reported as 128.77%; with Mus musculus [2], 122.18%; with Mus musculus [3], 112.52%. The compound further gave an IC50 in experiment [4] of 2.23 nM. In addition, the Kd in experiment [4] was found to be 1.36 nM.

In general, IC50 refers to the concentration needed to halve the response being measured. Low readings indicate greater potency in that assay, high ones weaker potency in that assay. Broadly, the Kd is a measure of binding affinity in units of concentration. A lower Kd goes with tighter binding.

These data come from ChEMBL document CHEMBL3120050, “Synthesis, receptor affinity and effect on pentylenetetrazole-induced seizure threshold of novel benzodiazepine analogues: 3-Substituted 5-(2-phenoxybenzyl)-4H-1,2,4-triazoles and 2-amino-5-(phenoxybenzyl)-1,3,4-oxadiazoles” (Bioorg Med Chem, 2014).
